Here are results for 11 compounds from ChEMBL document CHEMBL3864132, “Free fatty acid receptor 1 (GPR40) agonists containing spirocyclic periphery inspired by LY2881835” (Bioorg Med Chem, 2016).

The nature of series [1]: Apparent permeability from apical to basolateral side in human Caco2 cells at 10 uM by HPLC-MS analysis. The format is ADME, cell-based. As to conditions: Caco-2. A digest of the protocol: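 Apical-to-basolateral transport across Caco-2 monolayers, integrity checked by TEER in every well. Compound at 10 μM, acceptor concentrations by HPLC-MS. Papp = (VA/(area × time)) × ([drug]acc/[drug]initial,donor), insert area 0.31 cm², in 10^-6 cm/s. Mean of n = 2.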

Series [2] concerns the target T1, Free fatty acid receptor 1 (Homo sapiens, UniProt O14842). The series can be described thus: Agonist activity at human FFA1 receptor expressed in CHO cells assessed as induction of Ca2+ flux by fluo-8 dye based FLIPR assay. The format is functional, cell-based. A digest of the protocol:
(§1)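 CHO cells stably expressing human GPR40 seeded 24 h before assay, loaded 1 h with Fluo-8 calcium dye, read on FLIPR. Agonist response taken as maximum fluorescence change over baseline; concentration-response curves fitted for EC50. Efficacy expressed relative to GW9508 at 5 μM.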
(In general: A change in cytosolic calcium serves as a functional read-out for many receptors and channels.)

Series [3] deals with T1, Free fatty acid receptor 1. As to the kind of experiment: Agonist activity at FFA1 receptor (unknown origin). A digest of the protocol:
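Read-out on FLIPR as maximum fluorescence change over baseline. Dose-response testing gave EC50 from curve fitting. Efficacy is expressed as % of GW9508 reference agonist used at 5 μM.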

Series [4] has as its target T1, Free fatty acid receptor 1. The series can be described thus: Agonist activity at human FFA1 receptor expressed in CHO cells assessed as induction of Ca2+ flux by fluo-8 dye based FLIPR assay relative to GW9508. The format is functional, cell-based. A digest of the protocol:
as §1

Where only a bound is given, the exact number is not on record here.

T1 sequence (O14842 whole entry): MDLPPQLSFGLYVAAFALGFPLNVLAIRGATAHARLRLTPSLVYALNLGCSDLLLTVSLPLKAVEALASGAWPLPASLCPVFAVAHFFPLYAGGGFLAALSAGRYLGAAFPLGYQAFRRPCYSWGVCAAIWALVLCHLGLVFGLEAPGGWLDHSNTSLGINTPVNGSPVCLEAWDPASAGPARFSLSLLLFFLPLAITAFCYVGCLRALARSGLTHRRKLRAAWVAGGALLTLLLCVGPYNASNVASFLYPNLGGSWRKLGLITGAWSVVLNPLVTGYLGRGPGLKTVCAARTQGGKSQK

For the compound `CC(C)NCC(O)COc1cccc2ccccc12` (centres undefined) [PROPRANOLOL], in series [1], the Papp A→B at 10 µM amounted to 28 ×10⁻⁶ cm/s. Consider `O=C(O)CCc1ccc(OCc2ccc(CN3CCC4(CC3)CC(Cc3cccc(F)c3)CCO4)cc2)cc1` (centres undefined), for which, in series [2], the EC50 is above 20 µM. Take `CC#C[C@@H](CC(=O)O)c1ccc(OCc2ccc(CN3CCC4(C=Cc5ccccc54)CC3)cc2)cc1` [LY2881835]: the EC50 in series [3] came to 0.233 µM. Consider `O=C(O)CCc1ccc(OCc2ccc(CN3CCC4(CCCCO4)CC3)cc2)cc1`, for which, in series [2], the concentration giving a half-maximal response (EC50) is above 20 µM. As for `C[C@]12CC[C@H]3[C@@H](CCC4=CC(=O)CC[C@@]43C)[C@@H]1CC[C@@H]2O` [TESTOSTERONE], the Papp A→B at 10 µM in series [1] stood at 13.6 ×10⁻⁶ cm/s. Consider `O=C(O)CCc1ccc(OCc2ccc(CN3CCC4(CC3)CC(OCc3ccc(F)cc3)CCO4)cc2)cc1` (centres undefined), for which, in series [2], the concentration giving a half-maximal response (EC50) is 2.01 µM. In addition, the maximal response (Emax) in series [4] was 75%.

Turning to `O=C(O)CCc1ccc(OCc2ccc(CN3CCC4(CC3)CC(OCc3ccc(C(F)(F)F)cc3)CCO4)cc2)cc1` (centres undefined), the EC50 in series [2] is above 20 µM.

In the case of `CCOC1CCOC2(CCN(Cc3ccc(COc4ccc(CCC(=O)O)cc4)cc3)CC2)C1` (centres undefined), the EC50 in series [2] was above 20 µM. The same measure, in the same setting: under `O=C(O)CCc1ccc(OCc2ccc(CN3CCC4(CC3)CC(Cc3nc(-c5cccnc5)no3)CCO4)cc2)cc1` (centres undefined) stands above 20 µM. As for `O=C(O)CCc1ccc(OCc2ccc(CN3CCC4(CC3)CC(OCc3cccc(F)c3)CCO4)cc2)cc1` (centres undefined), the EC50 in series [2] is 1.3 µM. The Emax in series [4] amounted to 98%. As to `O=C(O)CCc1ccc(OCc2ccc(CN3CCC4(CC3)CC(Cc3ccccc3F)CCO4)cc2)cc1` (centres undefined), the half-maximal effective concentration (EC50) in series [2] is 0.81 µM. In addition, the Emax in series [4] is 95%.

For orientation: Papp A→B means the apparent permeability from the apical to the basolateral side of a cell layer. In general, EC50 refers to the concentration giving half of the maximal effect. By Emax is commonly meant the maximal effect, on the per cent scale that the assay sets.
